Measured values taken from PMC8502542 (International Journal of Nanomedicine, 2021).

Key:
[1] = plasma, after administration; cited from earlier work
MIA PaCa-2 cell line = experiment: MTT cytotoxicity and combination index; format: cell-based, human; settings: MIA PaCa-2, MTT, 72 hours
Method in brief: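 MIA PaCa-2 (ATCC) seeded at 3×10^3 cells/well and grown 24 h at 37°C, 5% CO2. Exposed 72 h to test compound (DMSO solution, solvent-based, or albumin nanoparticle form) at 0.01, 0.1, 1, 5, 10, 50, 100 and 1000 ng/mL. MTT (0.5 mg/mL) added for 2 h, formazan dissolved in DMSO, A550 read. Survival expressed as % of control wells.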

SMILES | initial half-life (T1/2,initial) [1] [min] | IC50, weight ratio CFZ:PTX 1: 0 (MIA PaCa-2 cell line; CFZ form alone) [ng/mL] | IC50, weight ratio CFZ:PTX 0: 1 (MIA PaCa-2 cell line; PTX form alone) [ng/mL]
CC(C)C[C@H](NC(=O)[C@H](CCc1ccccc1)NC(=O)CN1CCOCC1)C(=O)N[C@@H](Cc1ccccc1)C(=O)N[C@@H](CC(C)C)C(=O)[C@@]1(C)CO1 [CFZfree, carfilzomib] | < 20 | 8.90 | 
CC(=O)O[C@H]1C(=O)[C@@]2(C)[C@H]([C@H](OC(=O)c3ccccc3)[C@]3(O)C[C@H](OC(=O)[C@H](O)[C@@H](NC(=O)c4ccccc4)c4ccccc4)C(C)=C1C3(C)C)[C@]1(OC(C)=O)CO[C@@H]1C[C@@H]2O [PTXfree, paclitaxel] |  |  | 0.44
